From ChEMBL document CHEMBL3407479, “Structure-activity relationship for the oxadiazole class of antibiotics” (J Med Chem, 2015) come the findings set out here.

Data set [1] is described as follows: Plasma protein binding in human by equilibrium dialysis assay. On the technique in general: Equilibrium dialysis compares concentrations on both sides of a semipermeable membrane.
Data set [2] deals with Staphylococcus aureus. Briefly: Antibacterial activity against methicillin-sensitive Staphylococcus aureus ATCC 29213 after 16 to 20 hrs by broth microdilution method. The format is functional. (In general: Broth dilution looks for growth in wells or tubes with falling amounts of substance.)
Data set [3] concerns Staphylococcus aureus. Briefly: Antibacterial activity against vancomycin/methicillin-resistant Staphylococcus aureus VRS2 clinical isolate after 16 to 20 hrs by broth microdilution method. It counts as functional.
Data set [4] concerns Staphylococcus epidermidis. Briefly: Antibacterial activity against Staphylococcus epidermidis ATCC 35547 after 16 to 20 hrs by broth microdilution method. It counts as functional.
Data set [5] concerns Staphylococcus haemolyticus. Briefly: Antibacterial activity against Staphylococcus haemolyticus ATCC 29970 after 16 to 20 hrs by broth microdilution method. It counts as functional.
A further data set deals with Streptococcus oralis. Briefly: Antibacterial activity against Streptococcus oralis ATCC 9811 after 16 to 20 hrs by broth microdilution method. It counts as functional.
In another data set the test system is Streptococcus pyogenes. Briefly: Antibacterial activity against Streptococcus pyogenes ATCC 49399 after 16 to 20 hrs by broth microdilution method. It counts as functional.
In another data set the test system is Bacillus cereus. Briefly: Antibacterial activity against Bacillus cereus ATCC 13061 after 16 to 20 hrs by broth microdilution method. The format is functional.
The test system of another data set is Bacillus licheniformis. Briefly: Antibacterial activity against Bacillus licheniformis ATCC 12759 after 16 to 20 hrs by broth microdilution method. The format is functional.
Data set [6] deals with Enterococcus faecalis. Briefly: Antibacterial activity against Enterococcus faecalis ATCC 29212 after 16 to 20 hrs by broth microdilution method. The format is functional.
The subject of data set [7] is Enterococcus faecalis. Briefly: Antibacterial activity against vancomycin-susceptible Enterococcus faecalis 201 clinical isolate after 16 to 20 hrs by broth microdilution method. The format is functional.
In data set [8] the test system is Enterococcus faecalis. Briefly: Antibacterial activity against vancomycin-resistant Enterococcus faecalis 99 clinical isolate after 16 to 20 hrs by broth microdilution method. It counts as functional.
Data set [9] concerns Enterococcus faecium. Briefly: Antibacterial activity against vancomycin-susceptible Enterococcus faecium 119-39A clinical isolate after 16 to 20 hrs by broth microdilution method. It counts as functional.
Data set [10] concerns Enterococcus faecium. Briefly: Antibacterial activity against Enterococcus faecium NCTC 7171 after 16 to 20 hrs by broth microdilution method. It counts as functional.
The nature of data set [11]: Plasma protein binding in human at 10 uM after 6 hrs by equilibrium dialysis assay. The format is ADME, cell-free.
In a further data set the test system is HepG2. Briefly: Cytotoxicity against human HepG2 cells assessed as cell viability after 16 hrs by XTT assay. The format is cell-based. Conditions: HepG2, 16 h. The essentials: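 HepG2 cells were run in triplicate in an XTT viability assay. IC50 was derived from the concentration–response data.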
Data set [12] deals with Staphylococcus aureus. Briefly: Antibacterial activity against mecA-positive, methicillin/oxacillin/tetracycline-resistant and vancomycin/linezolid susceptible Staphylococcus aureus ATCC 27660 after 16 to 20 hrs by broth microdilution method. It counts as functional.
For data set [13], the system named is Staphylococcus aureus. Briefly: Antibacterial activity against mecA-positive, methicillin/oxacillin/tetracycline-resistant and vancomycin/linezolid susceptible Staphylococcus aureus COL after 16 to 20 hrs by broth microdilution method. It counts as functional.
For data set [14], the system named is Staphylococcus aureus. Briefly: Antibacterial activity against mecA-positive, ciprofloxacin/gentamicin/oxacillin/penicillin/linezolid-resistant Staphylococcus aureus NRS119 after 16 to 20 hrs by broth microdilution method. It counts as functional.
Data set [15] relates to Staphylococcus aureus. Briefly: Antibacterial activity against mecA-positive, ciprofloxacin/gentamicin/oxacillin/penicillin/linezolid-resistant Staphylococcus aureus NRS120 after 16 to 20 hrs by broth microdilution method. It counts as functional.
For data set [16], the system named is Staphylococcus aureus. Briefly: Antibacterial activity against vancomycin/methicillin-resistant Staphylococcus aureus VRS1 clinical isolate after 16 to 20 hrs by broth microdilution method. The format is functional.
Data set [17] concerns Enterococcus faecium. Briefly: Antibacterial activity against vancomycin-resistant Enterococcus faecium 106 clinical isolate after 16 to 20 hrs by broth microdilution method.

Values after ≈ are worked out from the molar mass of the structure shown. A value given as a limit tells only on which side of the number the result lay.

What is called fraction unbound is the share of the substance not bound to proteins or other matrix. Read a low fraction unbound as extensive binding. `Cc1onc(-c2ccccc2)c1C(=O)N[C@@H]1C(=O)N2[C@@H]1SC(C)(C)[C@@H]2C(=O)O` [OXACILLIN]: the unbound share (fraction unbound) in [1] is less than 0.09.
As usually defined, the MIC is the lowest concentration that inhibits growth of the organism. Read a high MIC as a need for much substance. Take `CCOP(=O)(OCC)c1ccc(-c2nc(-c3ccc(Oc4ccc(F)cc4)cc3)no2)cc1`: the minimal inhibitory concentration (MIC) in the data set on Staphylococcus aureus [2] is not below 128 µg/mL.
The term IC50 denotes the midpoint of a concentration-inhibition curve. On to `CC(C)Nc1c[nH]nc1-c1nc(-c2ccc(Oc3ccc(C(F)(F)F)cc3)cc2)no1`, for which the MIC against Staphylococcus aureus [3] was 4 µg/mL (≈ 9.32 µM); in data set [4] it was more than 128 µg/mL; in data set [5] it was more than 128 µg/mL; with Streptococcus oralis, more than 128 µg/mL; against Streptococcus pyogenes, more than 128 µg/mL; in the data set with Bacillus cereus, more than 128 µg/mL. Further, the minimum inhibitory concentration (MIC) with Bacillus licheniformis was more than 128 µg/mL; against Enterococcus faecalis [6], more than 128 µg/mL; in the data set on Enterococcus faecalis [7] it was more than 128 µg/mL; in the data set with Enterococcus faecalis [8], more than 128 µg/mL; with Enterococcus faecium [9], more than 128 µg/mL; with Enterococcus faecium [10], 32 µg/mL (≈ 74.5 µM). In addition, the minimum inhibitory concentration (MIC) with Staphylococcus aureus [2] was 0.5 µg/mL (≈ 1.16 µM); against Staphylococcus aureus [12], 0.5 µg/mL (≈ 1.16 µM); with Staphylococcus aureus [13], more than 128 µg/mL; against Staphylococcus aureus [14], 2 µg/mL (≈ 4.66 µM); with Staphylococcus aureus [15] it was more than 128 µg/mL; in the data set on Staphylococcus aureus [16] it was 1 µg/mL (≈ 2.33 µM). The molecule also yielded an MIC with Enterococcus faecium [17] of more than 128 µg/mL. In data set [11], the PPB amounted to 91.6%. The IC50 in the data set on HepG2 is 3.9 µg/mL (≈ 9.08 µM).
`O=[N+]([O-])c1ccc(-c2nc(-c3ccc(Oc4ccccc4)cc3)no2)cc1` returned an MIC in the data set with Staphylococcus aureus [2] not below 32 µg/mL.
The same measure, in the same setting: the figure for `Oc1ccc(Cc2nc(-c3ccc(Oc4ccccc4)cc3)no2)cc1` is 8 µg/mL (≈ 23.2 µM); for `Nc1c[nH]nc1-c1nc(-c2ccc(Oc3ccc(C(F)(F)F)cc3)cc2)no1` it is 4 µg/mL (≈ 10.3 µM); for `FC(F)(F)c1ccc(Oc2ccc(-c3noc(-c4cn[nH]n4)n3)cc2)cc1` it is 16 µg/mL (≈ 42.9 µM).
Still for that read-out and setting: to `Oc1ccc(-c2nc(-c3ccc(Oc4ccc(F)cc4)cc3)no2)cc1O` belongs 4 µg/mL (≈ 11 µM).
Still for that read-out and setting: to `Fc1ccc(Oc2ccc(-c3noc(-c4n[nH]c5ccccc45)n3)cc2)cc1` belongs not below 128 µg/mL; to `FC(F)(F)c1ccc(Oc2ccc(-c3noc(-c4ccc(Br)cc4)n3)cc2)cc1`, not below 128 µg/mL.
For the molecule `O=[N+]([O-])c1c[nH]nc1-c1nc(-c2ccc(Oc3ccc(F)cc3)cc2)no1`, inhibition of growth in the data set on Staphylococcus aureus [2] (MIC) required 1 µg/mL (≈ 2.72 µM).
With `FC(F)(F)c1ccc(Oc2ccc(-c3noc(-c4c[nH]cn4)n3)cc2)cc1`, the MIC in data set [4] was 32 µg/mL (≈ 86 µM); in data set [5], 16 µg/mL (≈ 43 µM); in the data set with Streptococcus oralis, more than 128 µg/mL; with Streptococcus pyogenes, 128 µg/mL (≈ 344 µM); in the data set with Enterococcus faecium [10], 8 µg/mL (≈ 21.5 µM); against Staphylococcus aureus [2], 2 µg/mL (≈ 5.37 µM). Further, the minimum inhibitory concentration (MIC) amounted to 32 µg/mL (≈ 86 µM) with Staphylococcus aureus [13], 4 µg/mL (≈ 10.7 µM) with Staphylococcus aureus [14] and 1 µg/mL (≈ 2.69 µM) in the data set with Staphylococcus aureus [16]. The same molecule had a PPB in data set [11] of 93.5%. The half-maximal inhibitory concentration (IC50) with HepG2 came to 31.5 µg/mL (≈ 84.6 µM).
`CCn1ccc(-c2nc(-c3ccc(Oc4ccc(F)cc4)cc3)no2)n1` returned a minimal inhibitory concentration (MIC) with Staphylococcus aureus [2] not below 128 µg/mL.
Same read-out and setting: to `Fc1ccc(Oc2ccc(-c3noc(-c4c[nH]c5ncccc45)n3)cc2)cc1` belongs not below 128 µg/mL; to `Cl.c1ccc(Oc2ccc(-c3noc(C4CCNCC4)n3)cc2)cc1`, 32 µg/mL.
The same measure, in the same setting: to `CC(C)Nc1c[nH]nc1-c1nc(-c2ccc(Oc3ccccc3)cc2)no1` belongs 0.5 µg/mL (≈ 1.38 µM).
